Experimental data published in ChEMBL document CHEMBL4616666, “Discovery of SHP2-D26 as a First, Potent, and Effective PROTAC Degrader of SHP2 Protein” (J Med Chem, 2020).
pIC50: −log10 of the molar value. Each block holds one compound with its values, some of them ahead of it. Calls of active or inactive are those of the source. No cut-off for these calls is given here.

Assays:
[1] = tested on: MV4-11; assay: Growth inhibition of human MV4-11 cells measured after 4 days by WST8 assay; settings: MV4-11, 96 h
[2] = tested on: KYSE-520 cell line; assay: Growth inhibition of human KYSE520 cells measured after 4 days by WST8 assay; settings: KYSE-520, 96 h
[3] = target: T1, von Hippel-Lindau disease tumor suppressor/Tyrosine-protein phosphatase non-receptor type 11 (Homo sapiens, UniProt Q06124+P40337); assay: Protac activity at VHL1/SHP2 in human KYSE520 cells assessed as induction of SHP2 degradation at 1 uM measured after 6 hrs by Western blot analysis relative to control; assay type: cell-based
Summary of the method: (§1)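 KYSE520 cells in RPMI 1640 + 10% FBS, 37 °C, 5% CO2, were exposed to degrader for 6 h. SHP2 was measured by Western blot and densitometry, with background-subtracted band normalized to net GAPDH band. Values are the average of three independent experiments.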
Target sequence in this assay (P40337 whole entry partner, one chain of several): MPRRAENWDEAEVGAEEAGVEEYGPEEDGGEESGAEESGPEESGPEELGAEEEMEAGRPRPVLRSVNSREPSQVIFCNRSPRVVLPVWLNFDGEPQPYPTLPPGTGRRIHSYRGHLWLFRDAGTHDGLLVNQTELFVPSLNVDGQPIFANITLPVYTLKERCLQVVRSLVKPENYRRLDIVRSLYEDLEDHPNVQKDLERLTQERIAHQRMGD

[4] = target: T1, von Hippel-Lindau disease tumor suppressor/Tyrosine-protein phosphatase non-receptor type 11; assay: Protac activity at VHL1/SHP2 in human KYSE520 cells assessed as induction of SHP2 degradation at 0.1 uM measured after 6 hrs by Western blot analysis relative to control; assay type: cell-based; summary of the method: as §1
Target sequence in this assay (P40337 whole entry partner, one chain of several): as above

[5] = target: T1, von Hippel-Lindau disease tumor suppressor/Tyrosine-protein phosphatase non-receptor type 11; assay: Protac activity at VHL1/SHP2 in human MV4-11 cells assessed as induction of SHP2 degradation at 0.1 uM measured after 24 hrs by Western blot analysis relative to control; assay type: cell-based
Summary of the method: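 MV4;11 cells in IMDM + 10% FBS were exposed to degrader for 24 h. SHP2 was quantified by Western blot densitometry, with background-subtracted band divided by net GAPDH loading-control band. Average of three independent experiments.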
Target sequence in this assay (P40337 whole entry partner, one chain of several): as above

[6] = target: T2, Tyrosine-protein phosphatase non-receptor type 11 (Homo sapiens) (UniProt Q06124); assay: Inhibition of SHP2 in human MV4-11 cells assessed as reduction in ERK phosphorylation at >3000 nM measured after 48 hrs by Western blot analysis relative to control; assay type: cell-based
T2 sequence (whole entry): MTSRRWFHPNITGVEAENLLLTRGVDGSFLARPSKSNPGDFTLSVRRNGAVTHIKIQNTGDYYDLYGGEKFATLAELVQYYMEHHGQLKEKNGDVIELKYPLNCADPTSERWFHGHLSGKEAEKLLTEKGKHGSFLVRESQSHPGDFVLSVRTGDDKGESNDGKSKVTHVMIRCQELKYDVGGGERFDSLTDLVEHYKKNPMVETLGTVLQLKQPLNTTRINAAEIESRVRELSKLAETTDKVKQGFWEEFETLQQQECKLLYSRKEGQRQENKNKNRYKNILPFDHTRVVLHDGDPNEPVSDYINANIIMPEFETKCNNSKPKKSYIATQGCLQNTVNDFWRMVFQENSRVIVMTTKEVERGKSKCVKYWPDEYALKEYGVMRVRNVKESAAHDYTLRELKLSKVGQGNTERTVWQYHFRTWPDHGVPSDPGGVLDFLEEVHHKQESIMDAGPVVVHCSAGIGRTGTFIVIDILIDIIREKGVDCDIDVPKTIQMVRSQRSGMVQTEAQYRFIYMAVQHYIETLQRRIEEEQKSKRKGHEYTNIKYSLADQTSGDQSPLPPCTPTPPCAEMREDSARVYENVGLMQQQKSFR

[7] = tested on: KYSE-520 cell line; assay: Potency index, ratio of SHP099 IC50 to test compound IC50 for growth inhibition of human KYSE520 cells; assay type: functional
[8] = target: T1, von Hippel-Lindau disease tumor suppressor/Tyrosine-protein phosphatase non-receptor type 11; assay: Protac activity at VHL1/SHP2 in human MV4-11 cells assessed as induction of SHP2 degradation measured after 12 hrs by Western blot analysis; assay type: cell-based
Summary of the method: (§2)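 Dose–response: KYSE520 (RPMI 1640) or MV4;11 (IMDM) cells, with 10% FBS, were treated across a concentration range for 12 h. SHP2 was measured by Western blot and densitometry, normalized to GAPDH band density.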

[9] = target: T1, von Hippel-Lindau disease tumor suppressor/Tyrosine-protein phosphatase non-receptor type 11; assay: Protac activity at VHL1/SHP2 in human KYSE520 cells assessed as induction of SHP2 degradation at 100 nM measured after 8 hrs by Western blot analysis relative to control; assay type: cell-based
Summary of the method: (§3)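 Kinetics: cells were seeded overnight in 6-well plates, then given degrader at 100 nM for 2, 4, 8, 12 and 24 h. Harvested cells were lysed in RIPA with protease/phosphatase inhibitors and SHP2 was read by Western blot against GAPDH loading control. KYSE520 were grown in RPMI 1640 and MV4;11 in IMDM, both with 10% FBS.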
Target sequence in this assay (P40337 whole entry partner, one chain of several): as the sequence (P40337 whole entry partner, one chain of several) above

[10] = Aqueous solubility of the compound; assay type: physicochemical; settings: buffer
[11] = target: T1, von Hippel-Lindau disease tumor suppressor/Tyrosine-protein phosphatase non-receptor type 11; assay: Protac activity at VHL1/SHP2 in human KYSE520 cells assessed as induction of SHP2 degradation at 0.1 uM measured after 3 hrs in presence of proteasome inhibitor MG132 by Western blot analysis; assay type: cell-based
Summary of the method: (§4)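 KYSE520 cells in RPMI 1640 + 10% FBS were pretreated 1 h with VHL-1 ligand (10 μM), SHP2 inhibitor (10 μM), MLN4924 (0.5 μM) or MG132, then given degrader at 0.1 μM for 3 h. Cells were lysed in RIPA with protease/phosphatase inhibitors and run on 4–12% SDS–PAGE/PVDF Western blot for SHP2, with GAPDH as loading control.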
Target sequence in this assay (P40337 whole entry partner, one chain of several): as the sequence (P40337 whole entry partner, one chain of several) above

[12] = target: T1, von Hippel-Lindau disease tumor suppressor/Tyrosine-protein phosphatase non-receptor type 11; assay: Protac activity at VHL1/SHP2 in human KYSE520 cells assessed as reduction in ERK phosphorylation at 100 nM measured after 48 hrs by Western blot analysis; assay type: cell-based
Target sequence in this assay (P40337 whole entry partner, one chain of several): as the sequence (P40337 whole entry partner, one chain of several) above

[13] = target: T1, von Hippel-Lindau disease tumor suppressor/Tyrosine-protein phosphatase non-receptor type 11; assay: Protac activity at VHL1/SHP2 in human MV4-11 cells assessed as reduction in ERK phosphorylation at 100 nM measured after 48 hrs by Western blot analysis relative to control; assay type: cell-based; design: scale not given: the % may be the effect or the level left
[14] = target: T1, von Hippel-Lindau disease tumor suppressor/Tyrosine-protein phosphatase non-receptor type 11; assay: Protac activity at VHL1/SHP2 in human KYSE520 cells assessed as induction of SHP2 degradation at 0.1 uM measured after 3 hrs in presence of E1 inhibitor MLN4924 by Western blot analysis; assay type: cell-based; summary of the method: as §4
[15] = target: T1, von Hippel-Lindau disease tumor suppressor/Tyrosine-protein phosphatase non-receptor type 11; assay: Protac activity at VHL1/SHP2 in human MV4-11 cells assessed as induction of SHP2 degradation at 100 nM measured after 4 to 8 hrs by Western blot analysis; assay type: cell-based; summary of the method: as §3
[16] = target: T1, von Hippel-Lindau disease tumor suppressor/Tyrosine-protein phosphatase non-receptor type 11; assay: Protac activity at VHL1/SHP2 in human KYSE520 cells assessed as induction of SHP2 degradation at 100 nM measured within 4 hrs by Western blot analysis; assay type: cell-based; summary of the method: as §3
[17] = target: T1, von Hippel-Lindau disease tumor suppressor/Tyrosine-protein phosphatase non-receptor type 11; assay: Protac activity at VHL1/SHP2 in human KYSE520 cells assessed as reduction in ERK phosphorylation measured after 48 hrs by Western blot analysis; assay type: cell-based
[18] = target: T1, von Hippel-Lindau disease tumor suppressor/Tyrosine-protein phosphatase non-receptor type 11; assay: Protac activity at VHL1/SHP2 in human KYSE520 cells assessed as induction of SHP2 degradation at 0.1 uM measured after 3 hrs in presence of VHL-1 ligand by Western blot analysis; assay type: cell-based; summary of the method: as §4
[19] = tested on: MV4-11; assay: Potency index, ratio of SHP099 IC50 to test compound IC50 for growth inhibition of human MV4-11 cells; assay type: functional
[20] = target: T1, von Hippel-Lindau disease tumor suppressor/Tyrosine-protein phosphatase non-receptor type 11; assay: Protac activity at VHL1/SHP2 in human KYSE520 cells assessed as induction of SHP2 degradation measured after 12 hrs by Western blot analysis; assay type: cell-based; summary of the method: as §2
[21] = target: T1, von Hippel-Lindau disease tumor suppressor/Tyrosine-protein phosphatase non-receptor type 11; assay: Protac activity at VHL1/SHP2 in human MV4-11 cells assessed as reduction in ERK phosphorylation measured after 48 hrs by Western blot analysis; assay type: cell-based
[22] = target: T1, von Hippel-Lindau disease tumor suppressor/Tyrosine-protein phosphatase non-receptor type 11; assay: Protac activity at VHL1/SHP2 in human KYSE520 cells assessed as induction of SHP2 degradation at 0.1 uM measured after 3 hrs in presence of SHP2 inhibitor by Western blot analysis; assay type: cell-based; summary of the method: as §4

SMILES: CC1(N)CCN(c2cnc(-c3cccc(Cl)c3Cl)c(N)n2)CC1
pIC50 [1]: 6.00
pIC50 [2]: 4.74

SMILES: CC(=O)Nc1cccc(Sc2ncc(N3CCC(C)(N)CC3)nc2N)c1Cl
pIC50 [1]: 5.18
pIC50 [2]: 4.40

Activity [3]: > 95%
Activity [4]: > 95%
Activity [5]: > 95%
SMILES: Cc1ncsc1-c1ccc([C@H](C)NC(=O)[C@@H]2C[C@@H](O)CN2C(=O)[C@@H](NC(=O)CCCCCCCOc2ccc(NC(=O)CCC(=O)Nc3cccc(Sc4ncc(N5CCC(C)(N)CC5)nc4N)c3Cl)cc2)C(C)(C)C)cc1

SMILES: Cc1ncsc1-c1ccc([C@H](C)NC(=O)[C@@H]2C[C@@H](O)CN2C(=O)[C@@H](NC(=O)CCCCCCCCN2CCN(C(=O)CCC(=O)Nc3cccc(Sc4ncc(N5CCC(C)(N)CC5)nc4N)c3Cl)CC2)C(C)(C)C)cc1 (single isomer, unassigned)
inhibition [6]: 100%
Ratio IC50 [7]: 28
Activity [8]: Dose-dependent effect
DC50 [8]: 2.6 nM
Activity [9]: 100%
solubility [10]: Soluble
pIC50 [1]: 8.00
Activity [3]: > 95%
Activity [11]: inactive
Activity [4]: > 95%
Activity [12]: Active
Activity [13]: 100%
Activity [14]: inactive
Activity [5]: > 95%
Activity [15]: Active
Activity [16]: Active
Activity [17]: Dose-dependent effect
pIC50 [2]: 6.18
Activity [18]: inactive
Ratio IC50 [19]: 100
Activity [20]: Dose-dependent effect
DC50 [20]: 6 nM
Activity [21]: Dose-dependent effect
Activity [22]: inactive

Activity [3]: 90%
Activity [4]: 62%
Activity [5]: 8%
SMILES: Cc1ncsc1-c1ccc([C@H](C)NC(=O)[C@@H]2C[C@@H](O)CN2C(=O)[C@@H](NC(=O)CCCCCCCCCCCCCCC(=O)Nc2cccc(Sc3ncc(N4CCC(C)(N)CC4)nc3N)c2Cl)C(C)(C)C)cc1 (single isomer, unassigned)

Activity [3]: > 95%
Activity [4]: 80%
Activity [5]: 6%
SMILES: Cc1ncsc1-c1ccc([C@H](C)NC(=O)[C@@H]2C[C@@H](O)CN2C(=O)[C@@H](NC(=O)CCCCCCCCCCCN2CCN(CC(=O)Nc3cccc(Sc4ncc(N5CCC(C)(N)CC5)nc4N)c3Cl)CC2)C(C)(C)C)cc1 (single isomer, unassigned)

Activity [3]: > 95%
Activity [4]: 85%
Activity [5]: 47%
SMILES: Cc1ncsc1-c1ccc([C@H](C)NC(=O)[C@@H]2C[C@@H](O)CN2C(=O)[C@@H](NC(=O)CCCCCCCCCCN2CCN(CC(=O)Nc3cccc(Sc4ncc(N5CCC(C)(N)CC5)nc4N)c3Cl)CC2)C(C)(C)C)cc1 (single isomer, unassigned)

Activity [3]: > 95%
Activity [4]: > 95%
Activity [5]: > 95%
SMILES: Cc1ncsc1-c1ccc([C@H](C)NC(=O)[C@@H]2C[C@@H](O)CN2C(=O)[C@@H](NC(=O)CCCCCCCCCN2CCN(C(=O)CCC(=O)Nc3cccc(Sc4ncc(N5CCC(C)(N)CC5)nc4N)c3Cl)CC2)C(C)(C)C)cc1 (single isomer, unassigned)

Activity [3]: 82%
Activity [4]: 0%
Activity [5]: 9%
SMILES: Cc1ncsc1-c1ccc([C@H](C)NC(=O)[C@@H]2C[C@@H](O)CN2C(=O)[C@@H](NC(=O)CCCCN2CCN(CCCCNC(=O)CCC(=O)Nc3cccc(Sc4ncc(N5CCC(C)(N)CC5)nc4N)c3Cl)CC2)C(C)(C)C)cc1 (single isomer, unassigned)

Activity [3]: 87%
Activity [4]: 32%
Activity [5]: 85%
SMILES: Cc1ncsc1-c1ccc([C@H](C)NC(=O)[C@@H]2C[C@@H](O)CN2C(=O)[C@@H](NC(=O)CCOCCOCCOCCNC(=O)CCC(=O)Nc2cccc(Sc3ncc(N4CCC(C)(N)CC4)nc3N)c2Cl)C(C)(C)C)cc1 (single isomer, unassigned)

Activity [3]: > 95%
Activity [4]: 80%
Activity [5]: > 95%
SMILES: Cc1ncsc1-c1ccc([C@H](C)NC(=O)[C@@H]2C[C@@H](O)CN2C(=O)[C@@H](NC(=O)COCCOCCOCCNC(=O)CCC(=O)Nc2cccc(Sc3ncc(N4CCC(C)(N)CC4)nc3N)c2Cl)C(C)(C)C)cc1 (single isomer, unassigned)

Activity [3]: > 95%
Activity [4]: 53%
Activity [5]: 95%
SMILES: Cc1ncsc1-c1ccc([C@H](C)NC(=O)[C@@H]2C[C@@H](O)CN2C(=O)[C@@H](NC(=O)COCCOCCOCCOCCNC(=O)CCC(=O)Nc2cccc(Sc3ncc(N4CCC(C)(N)CC4)nc3N)c2Cl)C(C)(C)C)cc1 (single isomer, unassigned)
